# KCNK3 block: human KCNK3 channel inhibition, primary screen; O14649; CHO-KCNK3 thallium flux, FluxOR fluorescence; hits give low values; B-score at 10 µM; actives 0.84% (n = 340,000);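 active means B-score under library mean minus 4 SD, starting fluorescence ratio at most library mean plus 5 SD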;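 further: more negative B-score means stronger inhibition of thallium flux through KCNK3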
# Target sequence (O14649 whole entry, looked up): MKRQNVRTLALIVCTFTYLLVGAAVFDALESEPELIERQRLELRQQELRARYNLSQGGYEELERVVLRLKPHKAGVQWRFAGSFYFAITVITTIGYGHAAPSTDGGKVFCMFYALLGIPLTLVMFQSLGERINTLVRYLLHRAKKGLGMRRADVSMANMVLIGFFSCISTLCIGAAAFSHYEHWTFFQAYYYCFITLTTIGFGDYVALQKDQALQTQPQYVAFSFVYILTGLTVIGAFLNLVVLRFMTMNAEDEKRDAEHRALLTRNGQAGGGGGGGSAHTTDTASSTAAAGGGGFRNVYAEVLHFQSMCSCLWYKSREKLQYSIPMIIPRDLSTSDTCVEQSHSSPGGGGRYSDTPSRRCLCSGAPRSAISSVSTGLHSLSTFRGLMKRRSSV
# KCNK9 inh: inhibitors of human KCNK9 two-pore domain potassium channel; HEK293 KCNK9, FluxOR thallium flux fluorescence; hits give low values; B-score at 10 µM; actives 1.2% (n = 310,000);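 active means ratio B-score over 3 SD below the library mean, with starting fluorescence within 5 SD of its mean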;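 further: negative B-score means less thallium flux so channel inhibition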
# KCNQ1 pot: human KCNQ1 channel potentiation or activation; P51787; CHO-K1 KCNQ1, thallium flux FluxOR fluorescence; hits give high values; B-score at 10 µM; actives 0.35% (n = 310,000); AID 2648;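 active means fluorescence ratio B-score, a plate-corrected score, at least three library SD, with initial intensity B-score within 5 SD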
#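 Assay system: CHO-K1 cells stably expressing KCNQ1; Medium: assay buffer with matched DMSO; Also added: K+/Tl+ depolarizing stimulus; Dosing: single dose; Timing: dye 90 min, compound 20 min, room temperature; Measured by: kinetic FluxOR thallium fluorescence, 10-s 1-Hz baseline, 110-s post-stimulus read; Read-out: peak-minus-minimum fluorescence over initial fluorescence, negative-control normalized, B-scored.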
# KCNQ1 block: inhibitors of human KCNQ1 potassium channel; CHO-K1 KCNQ1, FluxOR thallium flux fluorescence; hits give high values; P51787; B-score at 10 µM; AID 2642; actives 1.3% (n = 310,000);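 active means compounds whose thallium flux B-score, printed positive for inhibition, exceeds three library SD while starting fluorescence stays within three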;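 further: channel opened by potassium depolarization with thallium stimulus after 20 min compound exposure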
# hERG protect: hERG (human) protection from proarrhythmic block; Q12809; CHO-hERG, FluxOR thallium flux, dofetilide IC70 present; activation (rescue from dofetilide block), less the hit threshold, % at 10 µM; actives 0.51% (n = 310,000);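 active means activation above the mean of controls blocked by dofetilide plus 5 SD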;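 further: thallium influx through hERG after potassium depolarization seen as dye fluorescence rise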
# KCNQ1 inh valid: reconfirmed blocker of the human KCNQ1 potassium channel. KCNQ1 cell line, FluxOR thallium flux fluorescence. AID 588353. actives 93% (n = 1,600). inhibition, % at 10 µM. shares compounds with KCNQ1 block;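 active means primary screen active, with duplicate mean exceeding buffer control mean plus 3 SD of buffer wells, cut at about 28% in these data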
# CHO Tl flux: KCNQ1 inhibitor counter-screen hit in parental CHO cells | shares compounds with KCNQ1 block | parental CHO-K1, FluxOR thallium flux fluorescence ratio; hits give low values; zero means no signal rise above baseline | fluorescence ratio (Tl flux) at 10 µM | actives 21% (n = 1,600) | AID 588366;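 active means mean of duplicate thallium-flux fluorescence ratios in parental host cells more than 5 SD below the buffer control mean, cut at about 0.38 in these data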;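 further: ratio is peak minus minimum fluorescence divided by baseline fluorescence; actives read low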
# KCNQ1 APC inh: blocks human KCNQ1 current in automated patch clamp | shares compounds with KCNQ1 block | KCNQ1-CHO cells | calls only at 10 µM | actives 20% (n = 490) | AID 624120;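 active means KCNQ1 current drop exceeding 3 SD of negative control wells, seen in both duplicate runs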;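 further: steady state current during a 2 s step from -80 to +40 mV; negative values mean current inhibition and positive values mean potentiation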
# KCNQ2 inh: KCNQ1 inhibitor that also blocks rat KCNQ2 channel | shares compounds with KCNQ1 block | KCNQ2 cells, FluxOR thallium flux fluorescence | inhibition, % at 10 µM | actives 71% (n = 1,600);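 active means mean percent inhibition of the KCNQ2 thallium signal more than 5 SD above the buffer-only control wells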;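 further: KCNQ2 expressed in CHO cells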
# KCNQ1-KCNE1 inh: KCNQ1 inhibitor that also blocks human KCNQ1/KCNE1 channel | shares compounds with KCNQ1 block | KCNQ1/KCNE1 cells, FluxOR thallium flux fluorescence | inhibition, % at 10 µM | actives 77% (n = 1,600);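 active means mean percent inhibition of duplicate wells above the buffer-only control mean plus 3 SD of those controls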
# KCNK9 block conf: confirmation of human KCNK9 potassium channel inhibitors; shares compounds with KCNK9 inh; HEK293 KCNK9 cells, FluxOR thallium flux fluorescence; inhibition, % at 10 µM; actives 43% (n = 4,900);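 active means thallium signal inhibited by more than 5 SD of the compound-free buffer control wells, on both duplicate plates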
# Kir21 sel: mouse Kir2.1 off-target activity of KCNK9 modulators | shares compounds with KCNK9 inh | Kir2.1 cells, FluxOR thallium flux fluorescence | inhibition, % at 10 µM | actives 4% (n = 4,900);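 active means thallium signal drop more than 5 SD beyond the mean of the no-compound control wells, seen in both duplicate plates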;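 further: signal is fluorescence rise after thallium addition divided by baseline fluorescence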
# Target sequence (P35561 whole entry, looked up): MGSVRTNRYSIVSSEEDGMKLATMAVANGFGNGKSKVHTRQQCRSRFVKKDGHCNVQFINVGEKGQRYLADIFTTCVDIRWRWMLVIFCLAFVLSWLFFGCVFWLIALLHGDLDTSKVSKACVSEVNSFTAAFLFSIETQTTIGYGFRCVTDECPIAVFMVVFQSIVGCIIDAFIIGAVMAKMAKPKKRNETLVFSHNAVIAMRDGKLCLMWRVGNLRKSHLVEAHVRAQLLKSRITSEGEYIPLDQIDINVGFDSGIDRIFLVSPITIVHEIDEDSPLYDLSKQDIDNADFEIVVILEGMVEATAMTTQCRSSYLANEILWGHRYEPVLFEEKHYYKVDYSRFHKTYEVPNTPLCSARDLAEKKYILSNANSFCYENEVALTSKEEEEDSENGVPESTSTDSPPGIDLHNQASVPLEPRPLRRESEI
# KCNK9 uninduced: non-induced cell nonspecific activity of KCNK9 modulators. actives 40% (n = 4,900). non-induced KCNK9-HEK293, FluxOR thallium flux. inhibition, % at 10 µM. shares compounds with KCNK9 inh;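 active means thallium signal drop beyond 5 SD of the untreated control mean, on both duplicate plates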
# KCNK3 inh conf: confirmation of human KCNK3 two-pore domain potassium channel inhibitors; shares compounds with KCNK3 block; CHO-KCNK3 thallium flux, FluxOR fluorescence; 0% buffer, 100% carvedilol maximal block; ratio percent of control, % at 10 µM; actives 99% (n = 2,400); AID 651638;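 active means ratio percent of control, averaged over triplicates, above buffer control mean plus 5 SD, cut at about 64% in these data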;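 further: ratio is the fluorescence rise from min to max over baseline after thallium stimulus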
# KCNK3 noninduced: counter-screen for KCNK3 inhibitors: effect in non-induced cells. actives 40% (n = 2,400). non-induced KCNK3 parental cells, FluxOR thallium flux; hits give low values. shares compounds with KCNK3 block. thallium flux ratio (lower = more inhibition) at 10 µM;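 active means thallium flux ratio, averaged over three wells, more than 5 SD below the buffer control mean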;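 further: host cells are CHO cells without KCNK3 induction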
# Hits are given with their value; - = inactive; . = no result given; + = active, no number. Hits are enriched below; roughly 3.1% of the tested compounds scored in any of these assays.
SMILES,KCNK3 block,KCNK9 inh,KCNQ1 pot,KCNQ1 block,hERG protect,others
Cc1ccc(O)c(C(=O)c2cc(C(=O)NCCC(C)C)c(=O)n(CCC(C)C)c2)c1,-9.5,-,-,19,-,KCNQ1 inh valid=130;CHO Tl flux=-;KCNQ1 APC inh=-;KCNQ2 inh=126%;KCNQ1-KCNE1 inh=124%;KCNK3 inh conf=132;KCNK3 noninduced=0.16
C/C(=N\N1CCCCC1c1cccnc1)c1c(O)n(C2CCCCC2)c(=S)[nH]c1=O (centres undefined),-,-14,-,-,-,KCNK9 block conf=75%;Kir21 sel=-;KCNK9 uninduced=56%
Cc1ccccc1N1CCN(C2CCCN(C(=O)COc3ccccc3)C2)CC1 (centres undefined),-,-,-,-,-,KCNK9 block conf=-;Kir21 sel=-;KCNK9 uninduced=-
COC(=O)CC(NC(=S)N1CC2C[C@@H](C1)Cn1c2cccc1=O)C(=O)OC (some centres undefined),-,-,-,-,-,
CCCCn1c(=O)c(C(=O)Nc2ccccc2S(N)(=O)=O)c(O)c2ccccc21,-,-,-,-,-,
O=C(O)CCC(=O)NCCC1=c2ccccc2=N/C1=C\c1c(O)n(Cc2ccc(F)cc2)c(=S)[nH]c1=O,-,-,-,-,6.2,
Cc1sc2c(c1C)C(c1ccc(C(C)(C)C)cc1)=NCC(=O)N2CC(=O)Nc1nccs1,-,-,-,6,-,KCNQ1 inh valid=84;CHO Tl flux=-;KCNQ2 inh=-;KCNQ1-KCNE1 inh=94%
O=C1C2CCCN2C(c2cccnc2)N1c1nccs1 (centres undefined),-,-,-,-,-,
C=CC[N+]1(C)C2CCC1CC(O)C2 (centres undefined),-,-,-,-,6.2,
O=C(c1ccc(-c2ccccc2)cc1)C1CCCN(Cc2ccn[nH]2)C1 (centres undefined),-,-,8,-,-,
Cc1cc(C)n(CCOC(=O)C2C(C=C(Cl)Cl)C2(C)C)n1 (centres undefined),-,-,-,-,-,
CCCCCn1c(=O)c(C(=O)Nc2ccccc2S(N)(=O)=O)c(O)c2ccccc21,-,-,-,9,-,KCNQ1 inh valid=75;CHO Tl flux=-;KCNQ2 inh=-;KCNQ1-KCNE1 inh=-
Oc1ccc(C(=C(Cl)Cl)c2ccc(O)cc2)cc1,.,-,-,6,-,
CCCCn1c(O)c(/C(CC)=N/N2CCCCC2c2cccnc2)c(=O)[nH]c1=S (centres undefined),-,-18,-,-,-,KCNK9 block conf=78%;Kir21 sel=-;KCNK9 uninduced=56%
CCCCCn1c(=O)c(C(=O)Nc2cnccn2)c(O)c2ccccc21,-10,-,-,8,-,KCNQ1 inh valid=78;CHO Tl flux=-;KCNQ2 inh=-;KCNQ1-KCNE1 inh=68%
Clc1ccc(CSC(Cn2ccnc2)c2ccc(Cl)cc2Cl)cc1 (centres undefined),-,-,-,6,-,
CN1CSC(=S)N(C)C1,-,-,-,13,-,
C[C@H](NC(=O)N1C[C@H]2C[C@@H](C1)c1cccc(=O)n1C2)C(=O)Nc1ccc(F)c(F)c1,-,-,-,-,-,
COc1ccccc1N1CCN(Cc2cc(C)c(C)cc2O)CC1,-,-,-,-,-,
CC[C@@H](C(N)=O)N1CCCC1=O,.,-,-,-,-,
COc1cc(C)c(CN2CCN(c3ccccc3)CC2)cc1C,-,-,-,-,-,KCNK9 block conf=-;Kir21 sel=-;KCNK9 uninduced=-
CCC(CC)NC1CCCCC1OC (centres undefined),-,-,-,-,-,
CCOC(=O)C(O)(c1ccc(NC(=O)c2ccc(Cl)c(Cl)c2)cc1)C(F)(F)F (centres undefined),-,-,-,6,-,KCNQ1 inh valid=123;CHO Tl flux=-;KCNQ1 APC inh=-;KCNQ2 inh=93%;KCNQ1-KCNE1 inh=144%
CCN(CC)S(=O)(=O)c1cc(NC(=O)C(C)N2CC=C(c3ccccc3)CC2)ccc1C (centres undefined),-,-,-,-,-,
COC(=O)C1=C(c2ccccc2OCc2ccccc2)C[C@@H]2CC[C@H]1N2C(=O)NCc1ccc(C(C)(C)C)cc1,-,.,.,.,.,
SMILES,KCNK3 block,KCNK9 inh,KCNQ1 pot,KCNQ1 block,hERG protect,others
COC1CCCCC1NCCc1ccccc1 (centres undefined),-,-,-,-,5.0,
CSc1ccc(C(=O)C2CCCN(Cc3cccnc3)C2)cc1 (centres undefined),-,-,-,-,-,
COc1ccc(-[n+]2c(-c3ccccc3)cc(-c3ccc(C)cc3)cc2-c2ccccc2)cc1,-8.9,-16,-,15,-,KCNQ1 inh valid=94;CHO Tl flux=-;KCNQ1 APC inh=+;KCNQ2 inh=109%;KCNQ1-KCNE1 inh=163%;KCNK9 block conf=60%;Kir21 sel=78%;KCNK9 uninduced=30%
CCCCn1c(O)c(/C=N/N2CCCCC2c2cccnc2)c(=O)[nH]c1=S (centres undefined),-,-,-,-,-,
COC(=O)C1=C(c2ccc(F)cc2F)C[C@@H]2CC[C@H]1N2C,-,.,.,.,.,
CCCCCCCn1c(=O)c(C(=O)Nc2cnccn2)c(O)c2ccccc21,-,-,-,-,-,
O=C1NC(=O)C(CCc2ccncc2)(Cc2ccc([N+](=O)[O-])cc2)C(=O)N1,-,-,-,-,-,
S=P(NC1CCCCC1)(N1CC1)N1CC1,-,-,-,-,-,
Brc1cccc(CNCCc2ccc3c(c2)OCO3)c1,-,-,-,6,-,KCNQ1 inh valid=100;CHO Tl flux=-;KCNQ1 APC inh=+;KCNQ2 inh=86%;KCNQ1-KCNE1 inh=54%
C[C@]1(O)CC[C@H]2[C@@H]3CCC4=CC(=O)CC[C@]4(C)[C@@]3(F)[C@@H](O)C[C@@]21C,-9.8,.,.,.,.,

# High-throughput results from PubChem BioAssay.
